Columns and labels:
Type in all cases: functional
Conditions in all cases: read-out: GI
[1] = tested on: SK-N-SH; experiment: Growth inhibition of human SK-N-SH cells at 10 uM by sulforhodamine B assay
How it was run: (§1)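 Single-dose 10 µM screen by sulforhodamine B assay, reported as percent inhibition of cell proliferation. Cells grown in medium with 10% heat-inactivated FBS at 37 °C, 5% CO2, and treated at about 70% confluence or in log phase. Compounds dissolved in DMSO; controls received vehicle (<0.5% v/v).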

[2] = tested on: DU-145; experiment: Growth inhibition of human DU145 cells at 10 uM by sulforhodamine B assay; how it was run: as §1
[3] = tested on: OVCAR-5; experiment: Growth inhibition of human OVCAR5 cells at 10 uM by sulforhodamine B assay; how it was run: as §1
[4] = tested on: A549; experiment: Growth inhibition of human A549 cells at 10 uM by sulforhodamine B assay; how it was run: as §1
[5] = tested on: HEp-2; experiment: Growth inhibition of human Hep2 cells at 10 uM by sulforhodamine B assay; how it was run: as §1
[6] = tested on: IMR-32; experiment: Growth inhibition of human IMR32 cells at 10 uM by sulforhodamine B assay; how it was run: as §1
[7] = tested on: SiHa; experiment: Growth inhibition of human SiHa cells at 10 uM by sulforhodamine B assay; how it was run: as §1
[8] = Growth inhibition of human 502713 cells at 10 uM by sulforhodamine B assay; how it was run: as §1
[9] = tested on: HCT-15; experiment: Growth inhibition of human HCT15 cells at 10 uM by sulforhodamine B assay; how it was run: as §1
[10] = tested on: SW-620; experiment: Growth inhibition of human SW620 cells at 10 uM by sulforhodamine B assay; how it was run: as §1

SMILES | inhibition of growth at 10 µM [1] [%] | inhibition of growth at 10 µM [2] [%] | inhibition of growth at 10 µM [3] [%] | inhibition of growth at 10 µM [4] [%] | inhibition of growth at 10 µM [5] [%] | inhibition of growth at 10 µM [6] [%] | inhibition of growth at 10 µM [7] [%] | inhibition of growth at 10 µM [8] [%] | inhibition of growth at 10 µM [9] [%] | inhibition of growth at 10 µM [10] [%]
COc1ccc2nc(NC(=O)c3cccnc3Nc3cc(F)c(F)c(F)c3)sc2c1 | 47 | 28 | 25 | 6 | 7 | 55 | 63 | 43 | 21 | 52
CC(=O)O[C@H]1C(=O)[C@@]2(C)[C@H]([C@H](OC(=O)c3ccccc3)[C@]3(O)C[C@H](OC(=O)[C@H](O)[C@@H](NC(=O)c4ccccc4)c4ccccc4)C(C)=C1C3(C)C)[C@]1(OC(C)=O)CO[C@@H]1C[C@@H]2O [PACLITAXEL] | 20 | 42 | 51 | 41 | – | 46 | 49 | 59 | 37 | 73
COc1ccc(Nc2ncccc2C(=O)Nc2nc3ccc(OC)cc3s2)cc1 | 44 | 22 | 8 | 20 | 0 | 40 | 55 | 21 | 0 | 43
COc1ccc2nc(NC(=O)c3cccnc3Nc3ccc(Cl)cc3)sc2c1 | 23 | 25 | 10 | 10 | 13 | 24 | 31 | 10 | 44 | 15
CN1c2ccccc2S(=O)(=O)n2nc(-c3cccnc3Nc3cc(F)c(F)c(F)c3)nc21 | 18 | 13 | 8 | 14 | 0 | 28 | 15 | 26 | 9 | 34
COc1ccc2nc(NC(=O)c3cccnc3Nc3ccc(Cl)cc3Cl)sc2c1 | 14 | 17 | 4 | 0 | 17 | 6 | 16 | 4 | 24 | 10
O=S1(=O)c2ccccc2N(c2ccccc2)c2nc(-c3cccnc3Nc3ccc(Cl)cc3)nn21 | 27 | 6 | 1 | 46 | 57 | 31 | 30 | 18 | 0 | 68
CN1c2ccccc2S(=O)(=O)n2nc(-c3cccnc3Nc3ccc(Cl)cc3)nc21 | 3 | 9 | 10 | 28 | 0 | 3 | 13 | 28 | 0 | 34
O=c1[nH]cc(F)c(=O)[nH]1 [FLUOROURACIL] | 7 | – | 22 | – | – | 71 | 44 | 21 | 44 | 76

— ChEMBL document CHEMBL1926589, “2-Anilinonicotinyl linked 2-aminobenzothiazoles and [1,2,4]triazolo[1,5-b] [1,2,4]benzothiadiazine conjugates as potential mitochondrial apoptotic inducers” (Bioorg Med Chem, 2011)
